Data published in ChEMBL document CHEMBL1781892, “Microwave assisted synthesis and structure-activity relationship of 4-hydroxy-N'-[1-phenylethylidene]-2H/2-methyl-1,2-benzothiazine-3-carbohydrazide 1,1-dioxides as anti-microbial agents” (2011).

Tests used:
Staphylococcus aureus = assay: Antibacterial activity against Staphylococcus aureus using 1 x 10^4 CFU/ml inoculum after 24 hrs by microdilution method; format: functional
Aspergillus fumigatus [1] = assay: Antifungal activity against Aspergillus fumigatus using 1 x 10^5 spore/100 uL assessed as 99.5% fungal killing of original inoculum after 72 hrs by microdilution method; format: functional
Aspergillus flavus [2] = assay: Antifungal activity against Aspergillus flavus using 1 x 10^5 spore/100 uL after 72 hrs by microdilution method; format: functional
Bacillus subtilis = assay: Antibacterial activity against Bacillus subtilis using 1 x 10^4 CFU/ml inoculum after 24 hrs by microdilution method; format: functional
[3] = Antifungal activity against Trichoderma reesei using 1 x 10^5 spore/100 uL assessed as 99.5% fungal killing of original inoculum after 72 hrs by microdilution method; format: functional
Aspergillus niger [4] = assay: Antifungal activity against Aspergillus niger using 1 x 10^5 spore/100 uL assessed as 99.5% fungal killing of original inoculum after 72 hrs by microdilution method; format: functional
Curvularia australiensis [5] = assay: Antifungal activity against Drechslera australiensis using 1 x 10^5 spore/100 uL assessed as 99.5% fungal killing of original inoculum after 72 hrs by microdilution method; format: functional
Trichoderma viride [6] = assay: Antifungal activity against Trichoderma viride using 1 x 10^5 spore/100 uL assessed as 99.5% fungal killing of original inoculum after 72 hrs by microdilution method; format: functional
Bacillus cereus = assay: Antibacterial activity against Bacillus cereus using 1 x 10^4 CFU/ml inoculum after 24 hrs by microdilution method; format: functional
Salmonella typhi = assay: Antibacterial activity against Salmonella typhi using 1 x 10^4 CFU/ml inoculum after 24 hrs by microdilution method; format: functional, Salmonella enterica subsp. enterica serovar Typhi
Aspergillus niger [7] = assay: Antifungal activity against Aspergillus niger using 1 x 10^5 spore/100 uL after 72 hrs by microdilution method; format: functional
Escherichia coli = assay: Antibacterial activity against Escherichia coli using 1 x 10^4 CFU/ml inoculum after 24 hrs by microdilution method; format: functional
Aspergillus flavus [8] = assay: Antifungal activity against Aspergillus flavus using 1 x 10^5 spore/100 uL assessed as 99.5% fungal killing of original inoculum after 72 hrs by microdilution method; format: functional
Curvularia australiensis [9] = assay: Antifungal activity against Drechslera australiensis using 1 x 10^5 spore/100 uL after 72 hrs by microdilution method; format: functional
Bacillus thuringiensis = assay: Antibacterial activity against Bacillus thuringiensis using 1 x 10^4 CFU/ml inoculum after 24 hrs by microdilution method; format: functional
Pseudomonas aeruginosa = assay: Antibacterial activity against Pseudomonas aeruginosa using 1 x 10^4 CFU/ml inoculum after 24 hrs by microdilution method; format: functional
[10] = Antifungal activity against Trichoderma reesei using 1 x 10^5 spore/100 uL after 72 hrs by microdilution method; format: functional
Procedure, shortened: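 Spores washed from malt agar cultures with sterile 0.85% saline plus 0.1% Tween 80, adjusted to about 1.0×10^5 per 100 µl well. Compounds from a 1 mg/ml DMSO stock were serially diluted in malt broth with inoculum in 96-well plates and incubated 72 h at 28 °C. MIC is the lowest concentration with no visible growth under a binocular microscope. DMSO served as negative control.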

Trichoderma viride [11] = assay: Antifungal activity against Trichoderma viride using 1 x 10^5 spore/100 uL after 72 hrs by microdilution method; format: functional
Aspergillus fumigatus [12] = assay: Antifungal activity against Aspergillus fumigatus using 1 x 10^5 spore/100 uL after 72 hrs by microdilution method; format: functional

Structure (SMILES) | MIC (Staphylococcus aureus) | MFC (Aspergillus fumigatus [1]) | MIC (Aspergillus flavus [2]) | MIC (Bacillus subtilis) | MFC [3] | MFC (Aspergillus niger [4]) | MFC (Curvularia australiensis [5]) | MFC (Trichoderma viride [6]) | MIC (Bacillus cereus) | MIC (Salmonella typhi) | MIC (Aspergillus niger [7]) | MIC (Escherichia coli) | MFC (Aspergillus flavus [8]) | MIC (Curvularia australiensis [9]) | MIC (Bacillus thuringiensis) | MIC (Pseudomonas aeruginosa) | MIC [10] | MIC (Trichoderma viride [11]) | MIC (Aspergillus fumigatus [12])
C/C(=N\NC(=O)C1=C(O)c2ccccc2S(=O)(=O)N1)c1ccc(N)cc1 | 20.5 ×10⁻² umol | 150.1 ×10⁻² umol | 82.9 ×10⁻² umol | 6 ×10⁻² umol | 138 ×10⁻² µmol | 177.5 ×10⁻² umol | 129.5 ×10⁻² umol | 142.8 ×10⁻² umol | 6.2 ×10⁻² umol | 27.7 ×10⁻² umol | 83.8 ×10⁻² umol | 22.9 ×10⁻² umol | 175.9 ×10⁻² umol | 70 ×10⁻² umol | 6.1 ×10⁻² umol | 24.5 ×10⁻² umol | 70.3 ×10⁻² µmol | 71.3 ×10⁻² umol | 74 ×10⁻² umol
COc1ccc(/C(C)=N/NC(=O)C2=C(O)c3ccccc3S(=O)(=O)N2C)cc1 | 26.3 ×10⁻² umol | 149.5 ×10⁻² umol | 86.1 ×10⁻² umol | 7.6 ×10⁻² umol | 158 ×10⁻² µmol | 180.7 ×10⁻² umol | 159.9 ×10⁻² umol | 158.4 ×10⁻² umol | 7.9 ×10⁻² umol | 32.4 ×10⁻² umol | 87.2 ×10⁻² umol | 27.9 ×10⁻² umol | 170 ×10⁻² umol | 80 ×10⁻² umol | 7.8 ×10⁻² umol | 29.2 ×10⁻² umol | 78.9 ×10⁻² µmol | 79.2 ×10⁻² umol | 77.6 ×10⁻² umol
C/C(=N\NC(=O)C1=C(O)c2ccccc2S(=O)(=O)N1)c1ccc(F)cc1F | 28.1 ×10⁻² umol | 118.2 ×10⁻² umol | 76.4 ×10⁻² umol | 8 ×10⁻² umol | 138 ×10⁻² µmol | 160.3 ×10⁻² umol | 145.7 ×10⁻² umol | 139.6 ×10⁻² umol | 7.8 ×10⁻² umol | 33.2 ×10⁻² umol | 76.6 ×10⁻² umol | 29.2 ×10⁻² umol | 168.7 ×10⁻² umol | 72.3 ×10⁻² umol | 8.2 ×10⁻² umol | 30.6 ×10⁻² umol | 69 ×10⁻² µmol | 72 ×10⁻² umol | 69.8 ×10⁻² umol
C/C(=N\NC(=O)C1=C(O)c2ccccc2S(=O)(=O)N1C)c1ccc(F)cc1F | 27.6 ×10⁻² umol | 140.1 ×10⁻² umol | 76.3 ×10⁻² umol | 7.8 ×10⁻² umol | 130 ×10⁻² µmol | 143.6 ×10⁻² umol | 144.2 ×10⁻² umol | 143 ×10⁻² umol | 7.5 ×10⁻² umol | 33.1 ×10⁻² umol | 76.5 ×10⁻² umol | 28.9 ×10⁻² umol | 149.4 ×10⁻² umol | 72.1 ×10⁻² umol | 8 ×10⁻² umol | 30.5 ×10⁻² umol | 68.4 ×10⁻² µmol | 72.1 ×10⁻² umol | 69.6 ×10⁻² umol
C/C(=N\NC(=O)C1=C(O)c2ccccc2S(=O)(=O)N1)c1cccc(O)c1 | 18.4 ×10⁻² umol | >200 ×10⁻² umol | >100 ×10⁻² umol | 4.6 ×10⁻² umol | > 200 ×10⁻² µmol | >200 ×10⁻² umol | >200 ×10⁻² umol | >200 ×10⁻² umol | 4.5 ×10⁻² umol | 23.5 ×10⁻² umol | >100 ×10⁻² umol | 19.7 ×10⁻² umol | >200 ×10⁻² umol | >100 ×10⁻² umol | 4.4 ×10⁻² umol | 21.2 ×10⁻² umol | > 100 ×10⁻² µmol | >100 ×10⁻² umol | >100 ×10⁻² umol
COc1cccc(/C(C)=N/NC(=O)C2=C(O)c3ccccc3S(=O)(=O)N2C)c1 | 24.1 ×10⁻² umol | 168.2 ×10⁻² umol | 92.6 ×10⁻² umol | 7.7 ×10⁻² umol | 159 ×10⁻² µmol | 190 ×10⁻² umol | 154.8 ×10⁻² umol | 160.4 ×10⁻² umol | 7 ×10⁻² umol | 29.4 ×10⁻² umol | 90.1 ×10⁻² umol | 25.6 ×10⁻² umol | 188.9 ×10⁻² umol | 81.7 ×10⁻² umol | 7.8 ×10⁻² umol | 26.8 ×10⁻² umol | 79.6 ×10⁻² µmol | 80.5 ×10⁻² umol | 85.7 ×10⁻² umol
C/C(=N\NC(=O)C1=C(O)c2ccccc2S(=O)(=O)N1)c1ccccc1O | 17.8 ×10⁻² umol | >200 ×10⁻² umol | >100 ×10⁻² umol | 4.4 ×10⁻² umol | > 200 ×10⁻² µmol | >200 ×10⁻² umol | >200 ×10⁻² umol | >200 ×10⁻² umol | 4.2 ×10⁻² umol | 22.7 ×10⁻² umol | >100 ×10⁻² umol | 19.9 ×10⁻² umol | >200 ×10⁻² umol | >100 ×10⁻² umol | 4.1 ×10⁻² umol | 20.6 ×10⁻² umol | > 100 ×10⁻² µmol | >100 ×10⁻² umol | >100 ×10⁻² umol
C/C(=N\NC(=O)C1=C(O)c2ccccc2S(=O)(=O)N1C)c1ccc(O)cc1 | 18.9 ×10⁻² umol | >200 ×10⁻² umol | >100 ×10⁻² umol | 4.8 ×10⁻² umol | > 200 ×10⁻² µmol | >200 ×10⁻² umol | >200 ×10⁻² umol | >200 ×10⁻² umol | 4.6 ×10⁻² umol | 25.1 ×10⁻² umol | >100 ×10⁻² umol | 21 ×10⁻² umol | >200 ×10⁻² umol | >100 ×10⁻² umol | 5 ×10⁻² umol | 22.1 ×10⁻² umol | > 100 ×10⁻² µmol | >100 ×10⁻² umol | >100 ×10⁻² umol
C/C(=N\NC(=O)C1=C(O)c2ccccc2S(=O)(=O)N1C)c1ccc(I)cc1 | 28 ×10⁻² umol | 159.8 ×10⁻² umol | 89.8 ×10⁻² umol | 9.3 ×10⁻² umol | 123 ×10⁻² µmol | 198.4 ×10⁻² umol | 150.6 ×10⁻² umol | 139.2 ×10⁻² umol | 9 ×10⁻² umol | 33.2 ×10⁻² umol | 91.4 ×10⁻² umol | 29.3 ×10⁻² umol | 190.7 ×10⁻² umol | 74 ×10⁻² umol | 9.2 ×10⁻² umol | 30.5 ×10⁻² umol | 70.1 ×10⁻² µmol | 71.1 ×10⁻² umol | 81.9 ×10⁻² umol
C/C(=N\NC(=O)C1=C(O)c2ccccc2S(=O)(=O)N1C)c1ccc(N)cc1 | 20.4 ×10⁻² umol | 151.6 ×10⁻² umol | 82.9 ×10⁻² umol | 6.2 ×10⁻² umol | 136 ×10⁻² µmol | 167 ×10⁻² umol | 133.7 ×10⁻² umol | 142 ×10⁻² umol | 6.2 ×10⁻² umol | 27.5 ×10⁻² umol | 83.7 ×10⁻² umol | 22.4 ×10⁻² umol | 166.3 ×10⁻² umol | 69.8 ×10⁻² umol | 6.3 ×10⁻² umol | 24.3 ×10⁻² umol | 68 ×10⁻² µmol | 71.1 ×10⁻² umol | 73.6 ×10⁻² umol
C/C(=N\NC(=O)C1=C(O)c2ccccc2S(=O)(=O)N1)c1ccc(Cl)cc1 | 30.8 ×10⁻² umol | 140.1 ×10⁻² umol | 81.9 ×10⁻² umol | 12.5 ×10⁻² umol | 125 ×10⁻² µmol | 145.4 ×10⁻² umol | 130.5 ×10⁻² umol | 114.7 ×10⁻² umol | 11.7 ×10⁻² umol | – | 82.9 ×10⁻² umol | 31.2 ×10⁻² umol | 163 ×10⁻² umol | 64.4 ×10⁻² umol | 12.3 ×10⁻² umol | 32.4 ×10⁻² umol | 62.5 ×10⁻² µmol | 67.3 ×10⁻² umol | 72.7 ×10⁻² umol
